From ChEMBL document CHEMBL1149292, “A rational utilization of high-throughput screening affords selective, orally bioavailable 1-benzyl-3-carboxyazetidine sphingosine-1-phosphate-1 receptor agonists” (J Med Chem, 2004) come the findings set out here.

As usually defined, the IC50 is the concentration that gives 50% inhibition. The low end stands for greater potency, the high end for weaker potency. The term EC50 denotes the concentration at which the effect is half-maximal. A lower EC50 goes with a more potent agent. The term ED50 denotes the dose at which the effect has come halfway, by size or by number of responders. For orientation: half-life means the time needed for the level to fall by half in the phase considered. High values mean slow loss, low ones fast loss. By Cmax is commonly meant the maximum level reached in the sampled fluid or tissue. Broadly, the bioavailability is the share of a dose that reaches the circulation, judged against a reference dose that is usually intravenous.

Structures are written as SMILES.

In data set [1] the target is T1, Sphingosine 1-phosphate receptor 3 (Homo sapiens, UniProt Q99500). In words: Displacement of [33P]sphingosine 1 phosphate from human S1P3 receptor expressed in CHO cells. The class given is cell-based.
T1 sequence (Q99500 whole entry): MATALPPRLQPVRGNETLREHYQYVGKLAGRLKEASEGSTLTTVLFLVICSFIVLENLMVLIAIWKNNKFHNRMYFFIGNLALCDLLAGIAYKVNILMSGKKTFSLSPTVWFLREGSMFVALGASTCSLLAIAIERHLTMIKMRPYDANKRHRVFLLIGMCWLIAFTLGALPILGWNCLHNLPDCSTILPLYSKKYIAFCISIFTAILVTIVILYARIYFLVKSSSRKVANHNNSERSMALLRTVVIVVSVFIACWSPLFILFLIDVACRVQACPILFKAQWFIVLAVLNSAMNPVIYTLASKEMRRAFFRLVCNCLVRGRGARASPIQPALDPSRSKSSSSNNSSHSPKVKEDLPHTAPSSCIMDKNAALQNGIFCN
Data set [2] has as its target T2, Sphingosine 1-phosphate receptor 1 (Homo sapiens, UniProt P21453). In words: Activity at human S1P1 receptor expressed in CHO cells by [35S]GTPgammaS binding assay. The class given is functional, cell-based. In outline: (§1)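 Agonism measured as ligand-induced [35S]-GTPγS binding to membranes of CHO cells stably expressing the human S1P receptor.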
(In general: Binding of GTPγS marks nucleotide exchange on a G protein.)

Data set [3] is described as follows: Volume of distribution at steady state in rat at 2 mg/kg, po and 1 mg/kg, iv. It is filed as ADME, organism-based. To be noted: in vivo, read-out: Vdss.
For the next data set, the system named is Mus musculus. The data set can be described thus: Decrease in peripheral blood lymphocytes in po dosed mouse after 3 hrs. The class given is functional. Summed up: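 Compound given orally to mice. Peripheral blood lymphocyte counts taken 3 h after dosing, expressed as average percent decrease in n = 3 animals versus controls (n = 3). ED50 from dose-titration.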

Data set [4] concerns the target Sphingosine 1-phosphate receptor 5 (Homo sapiens, UniProt Q9H228). In words: Displacement of [33P]sphingosine 1 phosphate from human S1P5 receptor expressed in CHO cells. The class given is cell-based. Summed up:
(§2)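 Competition binding with [33P]-labeled S1P on membranes of CHO cells stably expressing each human S1P receptor. Values are the mean of n = 3 determinations.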

The nature of data set [5]: Half life in rat at 2 mg/kg, po and 1 mg/kg, iv. To be noted: in vivo. The class given is ADME, organism-based. In outline:
(§3)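 Rat PK at 2.0 mpk po and 1.0 mpk iv. Plasma compound levels measured.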

The target of data set [6] is T1, Sphingosine 1-phosphate receptor 3. In words: Activity at human S1P3 receptor expressed in CHO cells by [35S]GTP-gamma-S binding assay. The class given is functional, cell-based. In outline:
as §1

The target of data set [7] is Sphingosine 1-phosphate receptor 2 (Homo sapiens, UniProt O95136). The data set can be described thus: Displacement of [33P]sphingosine 1 phosphate from human S1P2 receptor expressed in CHO cells. The class given is cell-based.
Sphingosine 1-phosphate receptor 2, sequence (O95136 whole entry): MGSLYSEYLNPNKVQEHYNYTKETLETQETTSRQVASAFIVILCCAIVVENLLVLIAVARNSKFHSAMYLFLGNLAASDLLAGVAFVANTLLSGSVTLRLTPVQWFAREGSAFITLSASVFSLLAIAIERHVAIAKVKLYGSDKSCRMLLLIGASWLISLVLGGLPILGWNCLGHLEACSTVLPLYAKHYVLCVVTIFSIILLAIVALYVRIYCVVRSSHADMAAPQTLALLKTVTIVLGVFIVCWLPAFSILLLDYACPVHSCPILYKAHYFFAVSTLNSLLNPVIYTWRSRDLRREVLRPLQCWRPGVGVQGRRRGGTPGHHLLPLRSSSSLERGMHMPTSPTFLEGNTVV
For data set [8], the target named is T2, Sphingosine 1-phosphate receptor 1. The data set can be described thus: Displacement of [33P]sphingosine 1 phosphate from human S1P1 receptor expressed in CHO cells. The class given is cell-based.
A short description of data set [9]: Cmax in rat at 2 mg/kg, po and 1 mg/kg, iv. It is filed as ADME, organism-based. To be noted: in vivo. Summed up:
as §3

The nature of data set [10]: Bioavailability in rat at 2 mg/kg, po and 1 mg/kg, iv. The class given is ADME, organism-based. To be noted: in vivo. In outline:
as §3

Data set [11] is described as follows: Plasma clearance in rat at 2 mg/kg, po and 1 mg/kg, iv. It is filed as ADME, organism-based. In outline:
as §3

The target of data set [12] is T3, Sphingosine 1-phosphate receptor 4 (Homo sapiens, UniProt O95977).
T3 sequence (O95977 whole entry): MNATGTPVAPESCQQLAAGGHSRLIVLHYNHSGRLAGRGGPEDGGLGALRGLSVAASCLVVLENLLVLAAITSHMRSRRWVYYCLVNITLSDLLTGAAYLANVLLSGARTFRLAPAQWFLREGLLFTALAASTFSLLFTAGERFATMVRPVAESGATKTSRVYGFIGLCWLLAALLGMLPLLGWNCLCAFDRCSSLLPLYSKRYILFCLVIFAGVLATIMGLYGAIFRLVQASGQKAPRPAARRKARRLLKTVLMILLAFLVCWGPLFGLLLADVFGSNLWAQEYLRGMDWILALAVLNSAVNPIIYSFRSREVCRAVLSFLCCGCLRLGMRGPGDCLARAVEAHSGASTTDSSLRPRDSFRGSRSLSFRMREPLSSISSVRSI
In words: Displacement of [33P]sphingosine 1 phosphate from human S1P4 receptor expressed in CHO cells. It is filed as cell-based. Summed up: as §2

T2 sequence (P21453 whole entry): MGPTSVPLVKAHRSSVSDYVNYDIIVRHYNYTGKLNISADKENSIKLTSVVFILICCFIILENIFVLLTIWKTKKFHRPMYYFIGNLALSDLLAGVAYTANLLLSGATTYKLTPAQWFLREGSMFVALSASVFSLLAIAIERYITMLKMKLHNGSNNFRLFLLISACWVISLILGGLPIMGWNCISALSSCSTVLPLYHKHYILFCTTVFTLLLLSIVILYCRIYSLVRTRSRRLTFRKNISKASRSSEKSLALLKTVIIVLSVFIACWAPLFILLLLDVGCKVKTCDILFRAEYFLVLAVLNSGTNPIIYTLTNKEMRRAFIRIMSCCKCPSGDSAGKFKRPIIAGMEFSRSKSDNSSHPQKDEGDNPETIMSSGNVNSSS
Sphingosine 1-phosphate receptor 5, sequence (Q9H228 whole entry): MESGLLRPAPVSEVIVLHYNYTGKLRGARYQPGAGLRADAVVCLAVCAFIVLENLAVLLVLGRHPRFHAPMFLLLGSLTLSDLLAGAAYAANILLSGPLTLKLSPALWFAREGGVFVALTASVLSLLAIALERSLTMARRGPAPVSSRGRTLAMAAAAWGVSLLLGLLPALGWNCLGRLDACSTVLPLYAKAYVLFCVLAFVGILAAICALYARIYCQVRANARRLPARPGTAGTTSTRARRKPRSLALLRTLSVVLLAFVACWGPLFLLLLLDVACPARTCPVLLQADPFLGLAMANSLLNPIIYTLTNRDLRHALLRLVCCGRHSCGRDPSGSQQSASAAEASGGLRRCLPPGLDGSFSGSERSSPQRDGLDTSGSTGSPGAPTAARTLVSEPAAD

As to `O=C(O)C1CN(Cc2ccc(-c3noc(-c4cc(-c5ccccc5)c(C(F)(F)F)s4)n3)cc2)C1`, the IC50 in data set [1] was 1000 nM (antagonist); in [4], 16 nM (antagonist); in [7], above 10000 nM; in data set [8], 8.3 nM (antagonist); in data set [12], 10000 nM. Moreover, the EC50 in data set [2] was 0.2 nM (agonist); in [6] it was 17 nM (agonist). Also, in data set [3], the Vd is 1.9 L/kg. The same molecule registered an ED50 with Mus musculus of 0.07 mg/kg. This molecule also had a half-life in data set [5] of 10.5 h. Moreover, the Cmax in data set [9] came to 1300 nM. For the same molecule, the bioavailability in data set [10] was 64%. The molecule further had a clearance in data set [11] of 2.2 mL/min/kg.
